According to ChEMBL document CHEMBL1681757, “Discovery of potent dipeptidyl peptidase IV inhibitors derived from β-aminoamides bearing substituted [1,2,3]-triazolopiperidines for the treatment of type 2 diabetes” (Bioorg Med Chem Lett, 2011):

Experiments:
[1] = Cmax in rat at 20 mg/kg, po; format: ADME, organism-based; parameters: dose 20 mg/kg, route oral; settings: in vivo
Procedure, shortened: (§1)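 Healthy male rats (200–220 g), four per group, dosed orally at 20 mg/kg. Plasma exposure parameters derived: Cmax, Tmax, terminal half-life after oral dosing, and area under the concentration curve.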

[2] = Tmax in rat at 20 mg/kg, po; format: ADME, organism-based; parameters: dose 20 mg/kg, route oral; settings: in vivo; procedure, shortened: as §1
[3] = Terminal half life in rat at 20 mg/kg, po; format: ADME, organism-based; parameters: dose 20 mg/kg, route oral; settings: in vivo, read-out: beta t1/2 (converted); procedure, shortened: as §1
[4] = AUC (0 to t) in rat at 20 mg/kg, po; format: ADME, organism-based; parameters: dose 20 mg/kg, route oral; settings: plasma; procedure, shortened: as §1
Mus musculus [5] = species on record: Mus musculus; assay: animal or person; settings: ICR, Blood, po, 1 h, read-out: INH
Mus musculus [6] = species on record: Mus musculus; assay: animal or person; settings: ICR, Blood, po, 1 h, read-out: INH; remark: listed apart in the source

| Structure (SMILES) | Cmax [1] [ng/mL] | Tmax [2] [h] | half-life [3] [min] | AUC(0-t) [4] [ng·h/mL] | inhibition in vivo at 3 mg/kg (Mus musculus [5]) [%] | inhibition in vivo at 10 mg/kg (Mus musculus [6]) [%] |
| --- | --- | --- | --- | --- | --- | --- |
| N[C@@H](CC(=O)N1CCn2nnc(-c3cnco3)c2C1)Cc1cc(F)c(F)cc1F.O=C(O)/C=C/C(=O)O | 475 | 1.88 | 81 | 1640 | – | – |
| Cl.N[C@@H](CC(=O)N1CCn2nnc(-c3ccc(C(=O)O)cc3)c2C1)Cc1cc(F)c(F)cc1F | 600 | 0.38 | 131 | 1130 | – | – |
| Cl.NC(=O)c1nnn2c1CN(C(=O)C[C@H](N)Cc1cc(F)c(F)cc1F)CC2 | 231 | 0.63 | 134 | 871 | – | – |
| Cl.N[C@@H](CC(=O)N1CCn2nnc(-c3ccco3)c2C1)Cc1cc(F)c(F)cc1F | 255 | 1 | 112 | 730 | – | – |
| N[C@@H](CC(=O)N1CCn2nnc(-c3ccccn3)c2C1)Cc1cc(F)c(F)cc1F.O=C(O)/C=C/C(=O)O | 484 | 1.38 | 160 | 2510 | – | – |
| N[C@@H](CC(=O)N1CCn2nnc(C(F)(F)F)c2C1)Cc1cc(F)c(F)cc1F.O=C(O)/C=C/C(=O)O | 965 | 0.88 | 152 | 4560 | 19 | 27 |
| Cl.N[C@@H](CC(=O)N1CCn2nnc(C(F)F)c2C1)Cc1cc(F)c(F)cc1F | 695 | 1 | 136 | 2520 | – | – |
